We go through seven compounds from ChEMBL document CHEMBL1144710, “epigenetic multiple ligands: mixed histone/protein methyltransferase, acetyltransferase, and class III deacetylase (sirtuin) inhibitors” (J Med Chem, 2008).

Active and inactive are the calls of the source. Unless noted, the rule behind the calls is not given here.

Usually inhibition stands for how much of the control response was suppressed. For orientation: IC50 means the concentration at which inhibition is half-maximal. Higher therefore signals weaker potency in that assay.

Test [1] deals with RmtA (Emericella nidulans) (UniProt Q5VLE3). As to the kind of experiment: Inhibition of Aspergillus nidulans RmtA at 90 uM.
RmtA (Emericella nidulans), sequence (Q5VLE3 as listed by the source): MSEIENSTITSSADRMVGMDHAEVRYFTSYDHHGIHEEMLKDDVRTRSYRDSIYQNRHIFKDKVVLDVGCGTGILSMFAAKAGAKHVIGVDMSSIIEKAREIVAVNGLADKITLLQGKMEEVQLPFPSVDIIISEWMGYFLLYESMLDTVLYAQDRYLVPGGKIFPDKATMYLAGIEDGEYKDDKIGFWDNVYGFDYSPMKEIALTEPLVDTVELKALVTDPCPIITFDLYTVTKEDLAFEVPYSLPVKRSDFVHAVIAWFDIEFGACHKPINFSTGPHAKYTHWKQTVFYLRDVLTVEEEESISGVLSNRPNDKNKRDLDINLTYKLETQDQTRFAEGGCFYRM
Test [2] concerns U-937. As to the kind of experiment: Inhibition of histone H3K4 methylation in human U937 cells at 50 uM after 24 hrs. Format: functional, cell-based. The method in brief:
(§1)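 U937 cells treated at 50 µM for 24 h. Histones extracted with Triton buffer, then 0.2 M HCl overnight at 4 °C. 3–10 µg run on 15% SDS-PAGE and immunoblotted with anti-monomethyl-H3K4, monomethyl-H4R3 or dimethyl-H3R17 (1:500, overnight 4 °C), ECL detection. Loading controls: total H4 (H3K4), Ponceau Red (Arg marks).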

In test [3] the test system is U-937. As to the kind of experiment: Inhibition of histone H4R3 methylation in human U937 cells at 50 uM after 24 hrs. The format is functional, cell-based. The method in brief: as §1
Test [4] relates to U-937. As to the kind of experiment: Inhibition of histone H3R17 methylation in human U937 cells at 50 uM after 24 hrs. The format is functional, cell-based. The method in brief:
as §1

The test system of test [5] is U-937. As to the kind of experiment: Cell cycle arrest in human U937 cells assessed as accumulation at G2 phase at 25 uM after 30 hrs. The format is functional, cell-based. The method in brief: (§2)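 U937 cells in RPMI with 10% fetal calf serum, HEPES and glutamine, kept at 200000 cells/mL; treated at 25 µM for 30 h, then the distribution across cell cycle phases was analysed.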

For test [6], the system named is U-937. As to the kind of experiment: Induction of apoptosis in human U937 cells at 25 uM after 30 hrs. The format is functional. The method in brief: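 Apoptosis read as caspase 3 activation by FACS, in U937 cells (RPMI, 10% fetal calf serum, 200000 cells/mL) exposed to 25 µM for 30 h.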
For test [7], the system named is U-937. As to the kind of experiment: Induction of granulocytic differentiation in human U937 cells assessed as CD11c expression at 5 uM after 30 hrs. The format is functional. The method in brief:
(§3)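 U937 cells treated for 30 h, then stained with PE-conjugated CD11c (PE mouse IgG1 as control) for 30 min at 4 °C in the dark and resuspended in PBS with PI (0.25 µg/mL). Read-out is percent CD11c-positive/PI-negative cells, with dead PI-positive cells excluded. Coloured compounds limited the top dose to 5 µM or lower.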

The target of test [8] is RmtA (Emericella nidulans, UniProt Q5VLE3). As to the kind of experiment: Inhibition of Aspergillus nidulans RmtA. The method in brief: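 Enzyme was GST-RmtA fusion expressed in E. coli BL21 and glutathione-affinity purified (500 ng), preincubated with compound for 15 min at room temperature. Then 20 µg chicken erythrocyte core histones and 0.55 µCi [3H]AdoMet were added, 30 min at 30 °C. Stopped with 25% TCA, filtered, counted by liquid scintillation.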
RmtA, sequence (Q5VLE3 whole entry, the tested form may be a part): as the sequence (Q5VLE3 as listed by the source) above

Test [9] addresses Protein arginine N-methyltransferase 1 (Homo sapiens) (UniProt Q99873). As to the kind of experiment: Inhibition of human recombinant PRMT1 assessed as histone H4 methylation at 50 uM.
Test [10] shares this target. As to the kind of experiment: Inhibition of human recombinant PRMT1 assessed as nuclear ribonucleoprotein Npl3p methylation at 100 uM. The method in brief:
(§4)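 Recombinant enzymes (0.2 µg) with substrate (0.5 µg: Npl3p for PRMT1, PABP1 for CARM1, histone H3 for SET7), 0.5 µM [3H]AdoMet and 100 µM compound in PBS pH 7.4 with 3.3% v/v DMSO, 90 min at 30 °C. Products separated by 10% SDS-PAGE, transferred to PVDF, detected by fluorography on film overnight.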

Test [11] has as its target T1, Histone-arginine methyltransferase CARM1 (Homo sapiens) (UniProt Q86X55).
T1 sequence (whole entry): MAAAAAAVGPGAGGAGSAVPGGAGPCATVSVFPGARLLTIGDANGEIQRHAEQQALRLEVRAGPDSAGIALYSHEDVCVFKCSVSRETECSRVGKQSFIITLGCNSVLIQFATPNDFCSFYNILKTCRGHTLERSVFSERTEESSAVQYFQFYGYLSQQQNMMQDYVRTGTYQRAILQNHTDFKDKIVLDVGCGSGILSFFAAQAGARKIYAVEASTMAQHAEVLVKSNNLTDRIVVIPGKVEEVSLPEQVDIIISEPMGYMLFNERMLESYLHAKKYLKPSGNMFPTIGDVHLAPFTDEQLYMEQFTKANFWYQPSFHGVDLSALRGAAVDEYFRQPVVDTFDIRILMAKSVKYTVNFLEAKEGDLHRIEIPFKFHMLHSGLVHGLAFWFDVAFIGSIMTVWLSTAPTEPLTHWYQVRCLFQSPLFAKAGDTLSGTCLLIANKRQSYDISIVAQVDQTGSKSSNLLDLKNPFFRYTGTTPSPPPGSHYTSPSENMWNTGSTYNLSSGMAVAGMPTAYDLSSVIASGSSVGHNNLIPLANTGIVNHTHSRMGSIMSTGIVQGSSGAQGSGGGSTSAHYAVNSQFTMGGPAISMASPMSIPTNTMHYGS
As to the kind of experiment: Inhibition of human recombinant CARM1 assessed as poly(A) binding protein 1 methylation at 100 uM. The method in brief: as §4

The target of test [12] is T2, Histone-lysine N-methyltransferase SETD7 (Homo sapiens) (UniProt Q8WTS6).
T2 sequence (whole entry): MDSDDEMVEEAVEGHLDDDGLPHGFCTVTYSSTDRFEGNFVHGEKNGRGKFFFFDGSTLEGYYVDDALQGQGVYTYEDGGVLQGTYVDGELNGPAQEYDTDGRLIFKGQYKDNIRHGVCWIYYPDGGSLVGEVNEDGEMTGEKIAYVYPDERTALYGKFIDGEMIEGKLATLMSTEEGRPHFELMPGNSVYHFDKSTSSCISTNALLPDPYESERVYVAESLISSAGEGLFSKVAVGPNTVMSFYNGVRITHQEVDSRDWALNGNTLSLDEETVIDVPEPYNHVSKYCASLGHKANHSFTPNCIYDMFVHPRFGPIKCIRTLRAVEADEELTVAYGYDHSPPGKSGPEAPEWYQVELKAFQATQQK
As to the kind of experiment: Inhibition of human recombinant SET7 assessed as histone H3 protein methylation at 100 uM. The method in brief:
as §4

The subject of test [13] is U-937. As to the kind of experiment: Inhibition of human p300/CBP in U937 cells at 50 uM assessed as histone H3 acetylation. The format is cell-based. The method in brief: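 Source was U937 nuclear extract (10 µg per assay) as p300/CBP HAT, with histone H3 substrate and compound at 50 µM or DMSO control for 90 min. Acetyl-H3 detected by indirect ELISA, quantified against acetylated H3 peptide standard curves, […].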

Test [14] addresses T3, NAD-dependent protein deacetylase sirtuin-1 (Homo sapiens) (UniProt Q96EB6).
T3 sequence (whole entry): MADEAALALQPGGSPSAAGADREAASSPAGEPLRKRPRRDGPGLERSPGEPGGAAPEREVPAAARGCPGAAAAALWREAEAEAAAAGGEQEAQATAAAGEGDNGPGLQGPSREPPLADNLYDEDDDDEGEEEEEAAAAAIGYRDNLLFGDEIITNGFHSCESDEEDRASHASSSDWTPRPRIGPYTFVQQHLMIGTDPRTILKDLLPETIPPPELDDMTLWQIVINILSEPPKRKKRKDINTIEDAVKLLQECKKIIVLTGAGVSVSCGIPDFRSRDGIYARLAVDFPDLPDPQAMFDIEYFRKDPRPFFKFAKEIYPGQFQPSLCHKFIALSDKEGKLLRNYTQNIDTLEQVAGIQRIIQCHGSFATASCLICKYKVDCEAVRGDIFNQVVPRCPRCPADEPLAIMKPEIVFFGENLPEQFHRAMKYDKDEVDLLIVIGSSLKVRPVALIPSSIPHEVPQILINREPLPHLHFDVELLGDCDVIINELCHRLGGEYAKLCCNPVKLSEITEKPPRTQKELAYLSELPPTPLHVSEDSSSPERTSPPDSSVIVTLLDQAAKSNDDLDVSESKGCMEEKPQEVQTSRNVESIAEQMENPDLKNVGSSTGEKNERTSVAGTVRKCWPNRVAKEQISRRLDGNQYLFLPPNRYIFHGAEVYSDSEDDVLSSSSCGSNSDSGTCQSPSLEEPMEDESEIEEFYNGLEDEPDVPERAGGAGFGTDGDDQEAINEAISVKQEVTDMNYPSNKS
As to the kind of experiment: Inhibition of human SIRT1 at 25 uM. The method in brief:
(§5)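 Fluorescent two-stage assay. SIRT1 (1 U/well) or SIRT2 (5 U/well) with Fluor de Lys-SIRT1/2 substrate, NAD+ and compound at 25 µM, 37 °C for 2 h. Developer II containing nicotinamide then stopped the reaction and generated signal, read at ex 360/em 460 nm.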

For test [15], the target named is T4, NAD-dependent protein deacetylase sirtuin-2 (Homo sapiens) (UniProt Q8IXJ6).
T4 sequence (whole entry): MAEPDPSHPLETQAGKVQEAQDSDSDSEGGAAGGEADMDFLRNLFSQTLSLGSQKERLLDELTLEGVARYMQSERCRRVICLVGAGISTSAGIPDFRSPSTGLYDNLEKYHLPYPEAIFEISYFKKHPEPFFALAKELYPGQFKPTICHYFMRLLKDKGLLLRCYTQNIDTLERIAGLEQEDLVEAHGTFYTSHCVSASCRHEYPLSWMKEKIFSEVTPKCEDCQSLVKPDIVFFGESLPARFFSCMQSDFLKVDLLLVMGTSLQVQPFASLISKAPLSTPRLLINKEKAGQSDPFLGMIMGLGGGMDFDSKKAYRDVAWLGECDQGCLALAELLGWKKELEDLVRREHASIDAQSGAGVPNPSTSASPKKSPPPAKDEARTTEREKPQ
As to the kind of experiment: Inhibition of human SIRT2 at 25 uM. The method in brief:
as §5

The subject of test [16] is U-937. As to the kind of experiment: Cell cycle arrest in human U937 cells assessed as accumulation at S phase at 25 uM after 30 hrs. Format: functional, cell-based. The method in brief:
as §2

In test [17] the target is RmtA (Emericella nidulans) (UniProt Q5VLE3). As to the kind of experiment: Inhibition of Aspergillus nidulans RmtA at 89.4 uM.
Test [18] has the same target. As to the kind of experiment: Inhibition of Aspergillus nidulans RmtA at 77 uM.
Test [19] deals with U-937. As to the kind of experiment: Induction of granulocytic differentiation in human U937 cells assessed as CD11c expression at 0.5 uM after 30 hrs. The format is functional. The method in brief:
as §3

Test [20] relates to U-937. As to the kind of experiment: Induction of cell cycle arrest in human U937 cells at 25 uM after 30 hrs. The format is functional, cell-based. The method in brief: as §2
The subject of test [21] is U-937. As to the kind of experiment: Induction of granulocytic differentiation in human U937 cells assessed as CD11c expression at 1 uM after 30 hrs. Format: functional. The method in brief: as §3

Protein arginine N-methyltransferase 1 (Homo sapiens), sequence (Q99873 whole entry, looked up): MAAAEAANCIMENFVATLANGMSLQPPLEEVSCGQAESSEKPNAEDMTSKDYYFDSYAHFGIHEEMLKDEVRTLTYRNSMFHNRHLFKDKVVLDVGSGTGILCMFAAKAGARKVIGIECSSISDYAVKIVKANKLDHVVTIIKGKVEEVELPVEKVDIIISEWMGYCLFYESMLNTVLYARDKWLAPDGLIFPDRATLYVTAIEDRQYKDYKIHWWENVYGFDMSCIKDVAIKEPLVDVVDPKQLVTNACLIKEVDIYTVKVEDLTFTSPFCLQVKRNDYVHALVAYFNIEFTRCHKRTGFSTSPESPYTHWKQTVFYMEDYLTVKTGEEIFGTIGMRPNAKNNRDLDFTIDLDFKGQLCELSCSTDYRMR

In test [1], `O=C(c1cc(Br)c(O)c(Br)c1)c1cc(Br)c(O)c(Br)c1` displayed an inhibition of 0%. The result in test [2], in [3] and in test [4] was Active.

For the compound `CN1C/C(=C\c2cc(Br)c(O)c(Br)c2)C(=O)/C(=C/c2cc(Br)c(O)c(Br)c2)C1`, the result in test [5], in [10], in [11], in test [12], in [2] and in [3] was Active. Also, the result in test [4] was Active. In addition, the results for the Activity in test [6] and in test [7] were 1% and 53.2%, respectively. Also, 39 µM corresponded to half-maximal inhibition in test [8] (IC50). Besides, the inhibition in test [9] was found to be 73%; in [13], 87%; in [14] it was 63%; in [15], 64%.

As for `O=C1/C(=C/c2cc(Br)c(O)c(Br)c2)CCC/C1=C\c1cc(Br)c(O)c(Br)c1`, the result in test [16], in test [10], in [11], in test [12], in [2] and in test [3] was Active. In addition, the result in test [4] was Active. For the same compound, the Activity is 2% in test [6] and 70.9% in [7]. The same compound gave an IC50 in [8] of 14 µM. For the same compound, the inhibition in test [9] was found to be 44%; in test [13] it was 96%; in test [14] it was 50%; in [15] it was 56%.

The compound `O=C1/C(=C/c2ccc(O)c(Br)c2)CCCC/C1=C\c1ccc(O)c(Br)c1` yielded an inhibition in test [17] of 0%. Besides, the outcome in [10] and in test [12] was inactive. Besides, the outcome in test [11], in test [2], in [3] and in test [4] was Active.

`O=C1/C(=C/c2ccc(O)c(Br)c2)CN(Cc2ccccc2)C/C1=C\c1ccc(O)c(Br)c1` showed an inhibition in test [18] of 0%. For the same compound, the outcome in test [10] and in [12] was inactive. Moreover, the outcome in [11], in [2], in test [3] and in test [4] was Active.

For the compound `O=C(/C=C/c1cc(Br)c(O)c(Br)c1)/C=C/c1cc(Br)c(O)c(Br)c1`, the outcome in [5], in test [11], in test [12], in test [2], in [3] and in test [4] was Active. Further, the Activity in test [6] is reported as 1.1%; in [7], 95.2%; in [19], 77%. In [8], the IC50 is 69 µM. Besides, the inhibition in test [9] was 76%; in test [13], 100%; in test [14], 61%; in test [15] it was 100%.

For the compound `O=C1OC2(c3ccccc31)c1cc(Br)c(O)c(Br)c1Oc1c2cc(Br)c(O)c1Br` [EOSIN], in test [20], the result was inactive. The Activity in test [6] was determined as 0.5%; in [21] it was 5.7%. The IC50 in test [8] came out at 18 µM. Also, the inhibition is 96% in [9], 20% in [13], 33% in [14] and 31% in [15]. In addition, the outcome in test [10], in test [11], in [12], in test [3] and in test [4] was Active.
